According to ChEMBL document CHEMBL2311397, “Design and synthesis of cyclopropylamide analogues of combretastatin-A4 as novel microtubule-stabilizing agents” (J Med Chem, 2013):
The source made the active and inactive calls. No cut-off for these calls is given here.

What was measured:
A549 [1] = test: Antitumor activity against human A549 cells xenografted in BALB/c nude mouse assessed as tumor growth inhibition at 100 mg/kg, ig measured on day 16; type: functional; details: A549, po, 384 h, route intragastric, read-out: TGI
How it was run: (§1)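 Male BALB/c nude mice, 5 weeks old (18–20 g), implanted subcutaneously in the right armpit with A549 tumor fragments (3 mm3). On day 13, at 100–200 mm3, daily intragastric dosing began: 100 or 500 mg/kg test compound, or 30 mg/kg paclitaxel, in Tween-80 diluted with saline. Vehicle given ip. Tumor volume and body weight followed; n = 6; inhibition rate at day 16.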

A549 [2] = test: Induction of apoptosis in human A549 cells assessed as necrotic cells at 1 uM after 24 hrs by annexin V-FITC/propidium iodide staining-based flow cytometry (reference value: 2.76%); type: functional
A549 [3] = test: Antimitotic activity against human A549 cells assessed as cell mitotic arrest at 1 uM after 22 hrs by DAPI/FITC staining-based laser fluorescence confocal microscopic analysis (reference value: 1.1 %); type: functional
HeLa = test: Cytotoxicity against paclitaxel-resistant human HeLa cells after 48 hrs by MTT assay; type: functional, cell-based
How it was run: (§2)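 Log-phase cells (40000–50000 cells/mL) grown in DMEM with 10% fetal calf serum (5% CO2, 37 °C) and exposed 48 h to five concentrations, 3–5 replicates. Read-out was MTT with absorbance at 570 nm; IC50 reported as mean ± SD of three independent experiments. Resistant A549 and HeLa sublines were made by stepwise paclitaxel selection; resistance index = IC50(resistant)/IC50(sensitive).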

A549 [4] = test: Cell cycle arrest in human A549 cells assessed as accumulation at S phase at 1 uM after 24 hrs by propidium iodide staining-based flow cytometry (reference value: 9.12 %); type: functional
A549 [5] = test: Cell cycle arrest in human A549 cells assessed as accumulation at G2/M phase after 24 hrs by propidium iodide staining-based flow cytometry; type: functional
A549 [6] = test: Effect on microtubule dynamics in human A549 cells at 5 to 10 uM after 22 hrs by DAPI/FITC staining-based laser fluorescence confocal microscopic analysis; type: functional, cell-based
How it was run: (§3)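 Confocal imaging of A549 cells exposed for 22 h to compound or vehicle (0.2% DMSO final), added at 70% confluency after overnight growth. Fixation followed by 0.5% Triton X-100 permeabilization and 10% goat serum blocking; tubulin stained with FITC anti-α-tubulin (1:100, 2 h, 37 °C), nuclei counterstained with DAPI. Wide-field images taken at 10–15 random slide locations.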

[7] = Cytotoxicity against human QGY cells after 48 hrs by MTT assay; type: functional, cell-based; details: Homo sapiens, QGY, 48 h; how it was run: as §2
A549 [8] = test: Cell cycle arrest in human A549 cells assessed as accumulation at G2/M phase at 1 uM after 24 hrs by propidium iodide staining-based flow cytometry (reference value: 2.78 %); type: functional
K562 = test: Cytotoxicity against human K562 cells after 48 hrs by MTT assay; type: functional, cell-based; details: Homo sapiens, K562, 48 h; how it was run: as §2
A549 [9] = test: Induction of apoptosis in human A549 cells assessed as viable cells at 1 uM after 24 hrs by annexin V-FITC/propidium iodide staining-based flow cytometry (reference value: 94.08%); type: functional; details: A549, 24 h, read-out: Activity
A549 [10] = test: Cell cycle arrest in human A549 cells assessed as accumulation at S phase at 0.1 uM after 24 hrs by propidium iodide staining-based flow cytometry (reference value: 9.12 %); type: functional
A549 [11] = test: Cell cycle arrest in human A549 cells assessed as accumulation at G2/M phase at 0.1 uM after 24 hrs by propidium iodide staining-based flow cytometry (reference value: 2.78 %); type: functional
A549 [12] = test: Resistance index, ratio of IC50 for paclitaxel-resistant human A549 cells to IC50 for paclitaxel-sensitive human A549 cells; type: functional; how it was run: as §2
A549 [13] = test: Cytotoxicity against paclitaxel-resistant human A549 cells after 48 hrs by MTT assay; type: functional, cell-based; details: A549, 48 h; how it was run: as §2
A549 [14] = test: Effect on spindle microtubule dynamics in human A549 cells at 10 uM after 22 hrs by DAPI/FITC staining-based laser fluorescence confocal microscopic analysis
Tubulin (Homo sapiens) = Tubulin (Homo sapiens) (UniProt P68371+Q9H4B7+P0DPH7+P68366+Q13509+Q71U36+P04350+Q3ZCM7+P07437+P68363+Q9BQE3+Q6PEY2+Q13885+Q9BVA1+Q9BUF5); test: Activation of tubulin (unknown origin) polymerization at 10 uM; type: protein-complex assay
How it was run: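 Purified brain tubulin (kit), final 3.0 mg/mL, in 80.0 mM PIPES sesquisodium pH 6.9, 2.0 mM MgCl2, 0.5 mM EGTA, 1 mM GTP, 10.2% glycerol; components prewarmed to 37 °C, reaction started by adding tubulin. A340 read each minute for 1 h. Single-point % stimulation used 10 μM compound; EC50 from 3.75, 7.5, 15, 30, 60 μM.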

Mus musculus = test: Toxicity in human A549 cells xenografted BALB/c nude mouse assessed as change in body weight at 100 to 500 mg/kg, ig; type: organism-based; design: dose 100-500 mg/kg, route intragastric; details: in vivo, po; how it was run: as §1
A549 [15] = test: Antimitotic activity against human A549 cells assessed as cell mitotic arrest at 10 uM after 22 hrs by DAPI/FITC staining-based laser fluorescence confocal microscopic analysis (reference value: 1.1 %); type: functional
A549 [16] = test: Induction of apoptosis in human A549 cells assessed as viable cells at 5 uM after 24 hrs by annexin V-FITC/propidium iodide staining-based flow cytometry (reference value: 94.08%); type: functional; details: A549, 24 h, read-out: Activity
A549 [17] = test: Antitumor activity against human A549 cells xenografted in ig dosed BALB/c nude mouse assessed as tumor growth inhibition measured on day 16; type: functional, organism-based; how it was run: as §1
A549 [18] = test: Antitumor activity against human A549 cells xenografted in BALB/c nude mouse assessed as tumor growth inhibition at 500 mg/kg, ig measured on day 16; type: functional; details: A549, po, 384 h, route intragastric, read-out: TGI; how it was run: as §1
A549 [19] = test: Cell cycle arrest in human A549 cells assessed as accumulation at G1 phase at 1 uM after 24 hrs by propidium iodide staining-based flow cytometry (reference value: 87.56 %); type: functional
A549 [20] = test: Induction of apoptosis in human A549 cells assessed as late apoptotic cells at 10 uM after 24 hrs by annexin V-FITC/propidium iodide staining-based flow cytometry (reference value: 1.02%); type: functional
A549 [21] = test: Induction of apoptosis in human A549 cells assessed as late apoptotic cells at 1 uM after 24 hrs by annexin V-FITC/propidium iodide staining-based flow cytometry (reference value: 1.02%); type: functional
A549 [22] = test: Induction of apoptosis in human A549 cells assessed as early apoptotic cells at 1 uM after 24 hrs by annexin V-FITC/propidium iodide staining-based flow cytometry (reference value: 0.73 %); type: functional
A549 [23] = test: Induction of apoptosis in human A549 cells assessed as necrotic cells at 5 uM after 24 hrs by annexin V-FITC/propidium iodide staining-based flow cytometry (reference value: 2.76%); type: functional
A549 [24] = test: Effect on spindle microtubule dynamics in human A549 cells at 10 uM after 22 hrs by DAPI/FITC staining-based laser fluorescence confocal microscopic analysis; type: functional, cell-based; how it was run: as §3
A549 [25] = test: Cytotoxicity against human A549 cells after 48 hrs by MTT assay; type: functional, cell-based; details: Homo sapiens, A549, 48 h; how it was run: as §2

Activity (Tubulin (Homo sapiens)): 24.3%
Compound: COc1cc([C@@H]2C[C@]2(CO)C(=O)Nc2ccccc2Cl)cc(OC)c1OC
inhibition in vivo at 100 mg/kg (A549 [1]): 44.6% | Activity (A549 [2]): 1.46% | Activity (A549 [3]): 37.4% | IC50 (HeLa): 10.7 µM | Activity (A549 [4]): 9.96% | Activity (A549 [5]): Dose-dependent effect | Activity (A549 [6]): Active | IC50 [7]: 15.7 µM | Activity (A549 [8]): 51.68% | IC50 (K562): 16.9 µM | viability at 1 µM (A549 [9]): 80.2% | Activity (A549 [10]): 9.54% | Activity (A549 [11]): 12.53% | Ratio IC50 (A549 [12]): 1.2 | IC50 (A549 [13]): 5.3 µM | Activity (A549 [14]): Active | Activity (Mus musculus): Non-toxic | Activity (A549 [15]): 78.8% | viability at 5 µM (A549 [16]): 59% | TGI (A549 [17]): Dose-dependent effect | inhibition in vivo at 500 mg/kg (A549 [18]): 55.9% | Activity (A549 [19]): 38.41% | Activity (A549 [20]): 2.99% | Activity (A549 [21]): 2.82% | Activity (A549 [22]): 15.57% | Activity (A549 [23]): 2.04% | Activity (A549 [24]): Active | IC50 (A549 [25]): 4.4 µM
